The list is not random: actives were taken first. Their share in the collection is about 1.7%.
M5 antag = blocks acetylcholine activation of human M5 receptor; P08912; CHO-hM5 cells, Fluo-8 calcium fluorescence, ACh EC80; inhibition, % at 3 µM; 360,000 tested, 0.59% active;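 active = inhibition above a per-plate cutoff, the mean of that plate's test compounds plus 3 SD, cut at about 27% in these data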;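 also: 0% = acetylcholine EC80 with DMSO and 100% = DMSO without agonist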
Target sequence (P08912 whole entry, looked up): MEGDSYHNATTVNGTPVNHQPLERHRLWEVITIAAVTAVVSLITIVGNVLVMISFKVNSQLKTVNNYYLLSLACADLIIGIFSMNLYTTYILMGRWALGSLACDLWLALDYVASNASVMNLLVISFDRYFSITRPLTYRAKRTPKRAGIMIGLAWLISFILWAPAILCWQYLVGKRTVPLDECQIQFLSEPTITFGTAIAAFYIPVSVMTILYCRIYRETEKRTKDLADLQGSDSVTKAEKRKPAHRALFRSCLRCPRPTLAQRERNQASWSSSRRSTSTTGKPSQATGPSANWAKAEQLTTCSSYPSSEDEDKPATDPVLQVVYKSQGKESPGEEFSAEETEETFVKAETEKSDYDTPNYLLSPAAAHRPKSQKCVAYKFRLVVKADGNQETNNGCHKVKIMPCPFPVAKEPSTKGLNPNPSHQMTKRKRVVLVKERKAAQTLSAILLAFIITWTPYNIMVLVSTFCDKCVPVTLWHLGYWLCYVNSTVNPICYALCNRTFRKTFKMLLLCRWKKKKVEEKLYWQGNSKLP
CHO-K1 Ca antag = counter-screen for M1 antagonists: effect in parental CHO-K1 cells. 360,000 tested, 0.6% active. inhibition, % at 3 µM. AID 602250. ATP-induced calcium, Fluo-8 fluorescence;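 active = inhibition above a per-plate cutoff, the plate's mean sample inhibition plus 3 SD, cut at about 24% in these data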;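 also: 0% = DMSO plus EC80 ATP and 100% = DMSO alone without ATP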
M1 ag parental = nonselective activator or artifact in parental CHO-K1 cells | Fluo-8 calcium fluorescence; scaled to maximal ATP response, vehicle zero | activation, % at 3 µM | 360,000 tested, 0.48% active; in the data active = activation above about 15%;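 also: untransfected CHO-K1 host cells lacking M1 receptor as counterscreen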
M1 PAM parental = M1 PAM counterscreen hit in parental CHO-K1 cells; ATP EC20, Fluo-8 calcium fluorescence; 0% at ATP EC20, 100% at ATP max; activation, % at 3 µM; 360,000 tested, 0.02% active; AID 602247;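 active = activation above the run cutoff, the mean activation of all test compounds plus 3 SD, cut at about 40% in these data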;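 also: peak over basal fluorescence ratio in a 140 s read after ATP addition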
M5 ag = CHRM5 agonism in calcium assay; CHO-K1 hM5 cells, Fluo-8 calcium fluorescence; 0% DMSO wells, 100% maximal acetylcholine response; activation, % at 3 µM; 360,000 tested, 0.19% active; AID 624037;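 active = activation above the run's mean over test compounds plus 3 SD, cut at about 23% in these data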;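 also: signal is peak over basal fluorescence ratio across the kinetic read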
CHRM5 PAM = CHRM5 positive allosteric modulation; P08912; CHO-K1 hM5, Fluo-8 calcium, ACh EC20 PAM; 0% = ACh EC20, 100% = ACh EC100; activation, % at 3 µM; 360,000 tested, 0.3% active; AID 624038;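 active = activation above the run cutoff, the mean activation of all test compounds plus 3 SD, cut at about 18% in these data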
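Test system: CHO-K1 hM5 cells / Doses: single-point, 3 µM nominal / Times: Post-acetylcholine fluorescence recording 140 s / Technique: Fluo-8 calcium fluorescence / Measure: Max/basal fluorescence ratio as % of EC20–EC100 ACh window / Benchmarks: low control EC20 acetylcholine (0%), high control EC100 acetylcholine (100%) / Replicates: one well per compound, no replicates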
An asterisk follows results filed as active.

Results for COc1ccc(N(CC(=O)NCc2ccc(Cl)cc2)S(=O)(=O)c2c(C)n[nH]c2C)cc1 ?
M5 antag: 30*; CHO-K1 Ca antag: 3; M1 ag parental: 6; M1 PAM parental: -6; M5 ag: -5; CHRM5 PAM: -9

Results for Cc1cc(C)c(C#N)c(SCc2nnc(-c3ccccc3)o2)n1 ?
M5 antag: -3; CHO-K1 Ca antag: 25*; M1 ag parental: 1; M1 PAM parental: -17; M5 ag: -8; CHRM5 PAM: -9

Results for C[C@H](NC(=O)c1nc[nH]c1C(=O)NC1CCN(C(=O)OC(C)(C)C)CC1)C(=O)OCc1ccccc1 ?
M5 antag: 14; CHO-K1 Ca antag: 4; M1 ag parental: 1; M1 PAM parental: 1; M5 ag: -4; CHRM5 PAM: -7

Results for CN(c1ccccc1)S(=O)(=O)c1cccc(C(=O)NCc2ccccc2CN2CCCC2)c1 ?
M5 antag: 3; CHO-K1 Ca antag: -14; M1 ag parental: 1; M1 PAM parental: 14; M5 ag: -12; CHRM5 PAM: -16

How did Cc1ccnc(SCC(=O)Nc2sc3c(c2C#N)CCCC3)n1 do in these assays?
M5 antag: 30*; CHO-K1 Ca antag: 19; M1 ag parental: 8; M1 PAM parental: 8; M5 ag: 2; CHRM5 PAM: -16

What do the screens show for `CCOC(=O)c1c(-c2cccc([N+](=O)[O-])c2)cn2ccccc12`?
M5 antag: -1; CHO-K1 Ca antag: -7; M1 ag parental: 1; M1 PAM parental: 15; M5 ag: -12; CHRM5 PAM: -4

Results for COc1ccc(CC(=O)Nc2cccc(-c3nnc(-c4cccc(C)c4)o3)c2)cc1OC ?
M5 antag: 36*; CHO-K1 Ca antag: 5; M1 ag parental: 7; M1 PAM parental: 4; M5 ag: 7; CHRM5 PAM: -25

How did CON(C)C(=O)CCN(Cc1ccccc1)C(=O)OC(C)(C)C do in these assays?
M5 antag: -5; CHO-K1 Ca antag: -9; M1 ag parental: -1; M1 PAM parental: -7; M5 ag: -4; CHRM5 PAM: 19*

How did CSc1ccc(CN2CCc3c([nH]c4ccccc34)C2)cc1 do in these assays?
M5 antag: 3; CHO-K1 Ca antag: -7; M1 ag parental: 15*; M1 PAM parental: 20; M5 ag: -9; CHRM5 PAM: 5

How did COc1ccc2nc(NC(=O)CN3CCOCC3)sc2c1 do in these assays?
M5 antag: 2; CHO-K1 Ca antag: 26*; M1 ag parental: 0; M1 PAM parental: -7; M5 ag: -1; CHRM5 PAM: -2

Results for Cc1sc2ncnc(N/N=C/c3cccc(O)c3)c2c1C ?
M5 antag: 2; CHO-K1 Ca antag: -9; M1 ag parental: 1; M1 PAM parental: 18; M5 ag: 0; CHRM5 PAM: -6

How did CN(C)CCn1c2c(c(SCC(=O)Nc3ccccc3)nc1=O)CCCC2 do in these assays?
M5 antag: -8; CHO-K1 Ca antag: 11; M1 ag parental: 0; M1 PAM parental: -16; M5 ag: -3; CHRM5 PAM: 6

Results for CCN(CC(=O)Nc1ccc(NC(C)=O)cc1)C(=O)c1cc2ccccc2oc1=O ?
M5 antag: 2; CHO-K1 Ca antag: -10; M1 ag parental: 1; M1 PAM parental: 14; M5 ag: 1; CHRM5 PAM: 1

Results for CSc1ccc(CN2CCC(Oc3cccc(C(=O)N4CCCC4)c3)CC2)cc1 ?
M5 antag: 69*; CHO-K1 Ca antag: 2; M1 ag parental: 2; M1 PAM parental: -1; M5 ag: -7; CHRM5 PAM: -17

Results for Nc1ccc2nc3n(c(=O)c2c1)CCC3 ?
M5 antag: 0; CHO-K1 Ca antag: 26*; M1 ag parental: 0; M1 PAM parental: -5; M5 ag: 0; CHRM5 PAM: -2

What do the screens show for `COc1cc(OC)c(OC)cc1CN1CCN(Cc2cccc(F)c2)CC1`?
M5 antag: -7; CHO-K1 Ca antag: -7; M1 ag parental: 0; M1 PAM parental: 2; M5 ag: -2; CHRM5 PAM: -4

What do the screens show for `CCOC(=O)C1=C(C)NC(=O)NC1c1ccccc1Cl` (stereo unspecified)?
M5 antag: 2; CHO-K1 Ca antag: -6; M1 ag parental: 0; M1 PAM parental: 14; M5 ag: -2; CHRM5 PAM: -5
